Entries after “also recorded” stand apart in the source; their conditions may differ.

The target of series [1] is MLCP purified from pig aorta smooth muscle (Sus scrofa, UniProt P61292). Briefly: MLCP/32P-MLC dephosphorylation inhibition assay. The class given is biochemical. In a few lines:
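MLCP purified from pig aorta (PP1C plus truncated 60-kDa MYPT1). Substrate was chicken gizzard LC20 pre-labelled with [γ-32P]ATP. Reaction: 0.5 μM 32P-LC20, 50 nM MLCP, 0.1 nM okadaic acid, 1 mM DTT, 0.03% Brij35, 25 mM MOPS pH 7.0, with varied compound. Run 10 min at 30°C, stopped with TCA/BSA, released 32P counted. No-enzyme set as 0% and uninhibited as 100%; duplicates; IC50 by nonlinear regression.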

For series [2], the system named is human prostate cancer tissue. In words: Displacement of 17e staining of prostate tissue by calyculin A. Conditions: calyculin A 1 μM pretreatment 10 min, then 17e 10 μM 1 h. The class given is binding. The essentials:
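Serial sections of human prostate tissue. One section stained with 10 μM test compound for 1 h. The adjacent section was pretreated with 1 μM calyculin A for 10 min before the same staining. Compound fluorescence intensity imaged and compared between paired sections.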

Another series in a line: Solubility. The format is physicochemical.
The test system of series [3] is PC-3 cells. Briefly: Analysis of actin disruption. The format is cell-based, human. The essentials:
(§1)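 PC-3 seeded at 100,000 cells/dish in RPMI with 10% FBS and left to adhere 48 h. LNCaP seeded at 200,000 cells/dish and left 24 h in RPMI with 10% FBS and 0.1 nM DHT. Medium replaced with test compound (250 nM–5 μM) for 2 h. Cells fixed in 4% formaldehyde 10 min, permeabilized with 0.1% Triton X-100 30 min, stained with Alexa Fluor–phalloidin 10 min, then imaged against untreated controls.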

For series [4], the system named is PC-3 cells. In words: Cell cycle analysis by FACS, PC-3. The class given is cell-based, human. To be noted: 1 μM. In a few lines:
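PC-3 seeded at 200,000 cells/well in six-well plates overnight, then serum-starved 24 h. Treated with 1 μM test compound; controls kept in serum-free medium. Incubated 6, 24 or 48 h, then trypsinized, ethanol-fixed and analysed for cell-cycle distribution by FACS. Values averaged from three independent experiments.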
On the technique in general: A flow cytometer gives signals particle by particle.

Series [5] relates to PC-3 cells. Briefly: BrdU uptake assay, PC-3. The format is cell-based, human. The essentials:
(§2)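 Cells seeded overnight in six-well plates: LNCaP 500,000/well, DU145 and PC-3 200,000/well. Treated with 1 μM test compound in serum-free medium for 24 h, then BrdU pulsed 1 h. Cells trypsinized, fixed in 4% formaldehyde 10 min, permeabilized, and labelled with FITC anti-BrdU 1 h at 25°C. Analysed by flow cytometry against untreated control; n = 3, mean ± SEM.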

Series [6] concerns LNCaP cells. In words: Growth inhibition. The format is cell-based, human. In a few lines: (§3)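 LNCaP seeded at 20,000 cells/well overnight in RPMI with 10% FBS, 1% L-glutamine, 1% pen/strep and 0.1 nM DHT. CWR22Rv1 (20,000/well), DU145 and PC-3 (5,000/well) seeded in the same medium without DHT. Treated with test compound in serum-free medium, five wells per concentration, for 48 h; vehicle was 0.001% DMSO. Viability read by WST-8 after 2 h at 450 nm (reference 655 nm). Initial-plating value subtracted, percent growth versus control calculated, GI50 derived; n = 5, SEM.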

Series [7] deals with LNCaP cells. In words: Analysis of actin disruption. Conditions: 2 h, 250 nM up to highest dose 5 μM. The format is cell-based, human. In a few lines:
as §1

For series [8], the system named is PC-3 cells. In words: Cellular morphology after treatment. The format is cell-based, human. Conditions: PC-3, 1 μM, 24 h.
Series [9] relates to DU145 cells. In words: BrdU uptake assay, DU145. The format is cell-based, human. Conditions: DU145, 1 μM, 24 h. In a few lines:
as §2

Series [10] deals with LNCaP cells. In words: Cell cycle analysis by FACS, LNCaP. The class given is cell-based, human.
Series [11] has as its system CWR22Rv1 cells. Briefly: Growth inhibition. The class given is cell-based. To be noted: Homo sapiens, CWR22Rv1, 48 h, CWR22Rv1 (CWR), 48 h treatment. The essentials: as §3
The subject of series [12] is CWR22Rv1 cells. In words: Cell cycle analysis by FACS, CWR22RV1. The format is cell-based, human. To be noted: CWR22RV1, 24 h.
The subject of series [13] is DU145 cells. Briefly: Growth inhibition. The format is cell-based. To be noted: Homo sapiens, DU-145, 48 h, DU145, 48 h treatment. In a few lines: as §3
The subject of series [14] is PC-3 cells. In words: Chemotaxis assay. The format is cell-based, human. Conditions: IGF-1 attractant. The essentials:
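96-well Boyden chamber with 8-μm porous membrane. 200,000 PC-3 cells per upper well in serum-free medium with test compound. Lower wells held IGF-1 plus the same compound concentration; serum-free medium served as negative control. Incubated overnight at 37°C, 5% CO2. Membrane fixed and Diff-Quik stained, upper-surface cells scraped off, absorbance read at 595 nm; n = 5, mean ± SEM.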

Series [15] concerns LNCaP cells. Briefly: BrdU uptake assay, LNCaP. The class given is cell-based, human. To be noted: 1 μM, 24 h. In a few lines: as §2
In series [16] the test system is PC-3 cells. In words: Growth inhibition. The class given is cell-based. Conditions: Homo sapiens, PC-3, 48 h, PC-3, 48 h treatment. The essentials:
as §3

Sequence of MLCP purified from pig aorta smooth muscle (P61292 2-327 limits assumed): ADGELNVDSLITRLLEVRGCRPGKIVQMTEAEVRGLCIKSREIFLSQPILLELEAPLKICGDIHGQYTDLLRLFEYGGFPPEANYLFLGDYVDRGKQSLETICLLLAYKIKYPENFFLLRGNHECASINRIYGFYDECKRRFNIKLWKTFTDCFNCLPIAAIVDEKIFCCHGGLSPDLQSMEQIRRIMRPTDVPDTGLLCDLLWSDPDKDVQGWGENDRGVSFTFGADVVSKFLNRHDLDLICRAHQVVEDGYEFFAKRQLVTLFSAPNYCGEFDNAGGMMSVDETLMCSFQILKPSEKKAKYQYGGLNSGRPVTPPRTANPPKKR

In general, IC50 refers to the concentration that inhibits the measured activity by half. Consider `Nc1nc(-c2ccc(OC(=O)c3ccc(-c4ccccc4)cc3)cc2)cs1` [14a, biphenyl-4-carboxylic acid 4-(2-amino-thiazol-4-yl)-phenyl ester], for which it took 485 µM to reach half-maximal inhibition in series [1] (IC50).
Still for that read-out and setting: the figure for `COc1ccc(-c2csc(N=C(N)N)n2)cc1` [13m, N-[4-(4-methoxy-phenyl)-thiazol-2-yl]-guanidine] is 840 µM.
Regarding `COC[C@@H]([C@H](O)[C@H](O)C(=O)NCC[C@H](C)c1nc(/C=C/C[C@@H]2O[C@]3(C[C@@H](O)[C@@H]2C)O[C@H]([C@H](C[C@H](O)[C@H](C)[C@H](O)[C@H](C)/C=C(C)/C(C)=C/C=C/C(C)=C\C#N)OC)[C@H](OP(=O)(O)O)C3(C)C)co1)N(C)C` [calyculin A], the “Reduction in fluorescence intensity due to 17e (17e binding)” value in [2] is listed as 60%.
Consider `N=C(N)Nc1nc(-c2ccc(OC(=O)c3ccc(-c4ccccc4)cc3)cc2)cs1` [13a, biphenyl-4-carboxylic acid 4-(2-guanidino-thiazol-4-yl)-phenyl ester], for which, in [1], the IC50 was 74 µM.
In general, GI50 refers to the concentration giving 50% growth inhibition. A high value points to lower sensitivity of the cells. For the compound `CN(C)c1cccc2c(S(=O)(=O)Oc3ccc(-c4csc(NC(=N)N)n4)cc3)cccc12` [17e, 5-dimethylamino-naphthalene-1-sulfonic acid 4-(2-guanidino-thiazol-4-yl)-phenyl ester], the “Solubility (relative)” value in “Solubility” is listed as “higher solubility”. In the series on PC-3 cells [3] (PC-3, 2 h, 250 nM, 1 μM and 5 μM), the “Actin disruption compared to control” value is given as “increasing amounts of actin disruption”. The “Concentration at which actin disruption begins” value in the series with PC-3 cells [3] (PC-3, 2 h treatment) is on record as 250 nM. For the same compound, the Cell cycle effect result in the series on PC-3 cells [4] (6 h) is “increased S and G2/M populations”; with PC-3 cells [4] (24 h), “complete cell cycle arrest in the G2/M phase”; in the series on LNCaP cells [10], “little change from control”; in the series with CWR22Rv1 cells [12], “G2/M arrest”. Further, in the series on PC-3 cells [4] (48 h), the “Cell death (SubG1 population)” value is “increase in cells death”. The “Cell cycle effect (G2/M arrest persistence)” value in the series on PC-3 cells [4] (through 48 h) is reported as “continued unchanged”. Also, in the series on PC-3 cells [5] (PC-3), the “Reduction in DNA synthesis as measured by BrdU uptake” value is 10 fold. Moreover, the “BrdU incorporation compared to control” value in the series on PC-3 cells [5] (PC-3, 1 μM, 24 h) was ~ 10%; with DU145 cells [9] it was ~ 40%. In addition, in the series with LNCaP cells [6] (CRPC lines (CWR22Rv1, DU145, PC-3) versus LNCaP), the “GI50 of CRPC cell lines compared to AD prostate cells” value is “four-fold lower”. The GI50 is ~2 µM with LNCaP cells [6] (Homo sapiens, LNCaP, 48 h, 48 h treatment); ~0.5 µM with CWR22Rv1 cells [11]; ~0.5 µM with DU145 cells [13]; ~0.5 µM in the series with PC-3 cells [16]. Moreover, the F-actin disruption entry in the series with LNCaP cells [7] was “did not show any disruption of the F-actin network; also recorded: no actin disruption; also recorded: did not demonstrate any F-actin disruption”. The Cellular morphology entry with PC-3 cells [8] is reported as “became more spherical”. Also, the “Migration of PC-3 cells” value in the series with PC-3 cells [14] (3 μM) is reported as “reduced to the same level as wells that contained only serum free media”. Also, the “Migrated cells compared with IGF-1 alone” value in the series with PC-3 cells [14] (5 μM) is recorded as “three times fewer cells”. The “Migration of PC-3 cells through the membrane” value in the series on PC-3 cells [14] (increasing drug concentrations) is reported as “dose dependent decrease”. Besides, the “DNA synthesis (BrdU incorporation)” value in the series on LNCaP cells [15] is listed as “unaffected”.
Consider `N=C(N)Nc1nc(-c2ccc(NC(=O)c3ccc4ccccc4c3)cc2)cs1` [13h, naphthalene-2-carboxylic acid [4-(2-guanidino-thiazol-4-yl)-phenyl]-amide], for which the “Solubility (relative)” value in “Solubility” is “much lower solubility than 17e”.
`COc1cccc(-c2ccc(C(=O)Oc3ccc(-c4csc(NC(=N)N)n4)cc3)cc2)c1` [10a, 3′-methoxy-biphenyl-4-carboxylic acid 4-(2-guanidino-thiazol-4-yl)-phenyl ester]: in “Solubility”, the “Solubility (relative)” value is reported as “much lower solubility than 17e”. In addition, it took 12 µM to reach half-maximal inhibition in [1] (IC50).

For the origin of these results see publication PMC3356144 (Frontiers in Oncology, 2011).
